# FXIa inh – factor XIa (human) inhibition. inhibition, % at 5 µM. 0.14% of 220,000 active. purified FXIa, Boc-Glu-Ala-Arg-AMC fluorogenic substrate;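 active means inhibition of at least 40%; inactive means inhibition below 40%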;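 further: fluorescence of freed AMC excited at 355 nm; 0% = enzyme without compound and 100% = no enzyme blank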
# Target sequence (P03951 19-387 limits assumed): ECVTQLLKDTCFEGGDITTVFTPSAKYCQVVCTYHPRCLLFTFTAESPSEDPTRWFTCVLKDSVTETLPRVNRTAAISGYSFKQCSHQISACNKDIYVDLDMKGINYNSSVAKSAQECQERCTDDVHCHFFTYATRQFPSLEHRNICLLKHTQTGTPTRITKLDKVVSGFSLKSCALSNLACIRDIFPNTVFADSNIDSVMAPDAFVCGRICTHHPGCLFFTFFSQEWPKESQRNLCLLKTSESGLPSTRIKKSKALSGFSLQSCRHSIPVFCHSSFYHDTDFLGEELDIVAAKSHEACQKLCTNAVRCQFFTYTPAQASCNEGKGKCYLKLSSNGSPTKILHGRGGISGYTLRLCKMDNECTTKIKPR
# Target sequence (P03951 388-625 limits assumed): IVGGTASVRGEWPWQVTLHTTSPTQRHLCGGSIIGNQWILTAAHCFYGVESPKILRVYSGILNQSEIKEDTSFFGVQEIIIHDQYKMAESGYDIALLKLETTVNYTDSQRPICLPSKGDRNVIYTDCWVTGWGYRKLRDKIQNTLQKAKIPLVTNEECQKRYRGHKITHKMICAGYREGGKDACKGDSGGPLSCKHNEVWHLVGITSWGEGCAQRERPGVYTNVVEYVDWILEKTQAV
# thrombin 1536 – thrombin (human) inhibition; P00734; alpha-thrombin, Boc-VPR-AMC fluorogenic substrate cleavage; inhibition, % at 5 µM; 0.26% of 220,000 active;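 active means inhibition at or above 40%; inactive means inhibition below 40%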;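 further: 0% = enzyme with no compound and 100% = wells without enzyme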
#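 Material: human alpha-thrombin protein; Also added: Boc-VPR-AMC substrate, 15 µM final; Timing: enzyme reaction carried out at room temperature; Signal: fluorescence, ex 355 nm, em 460 nm; Measure: % inhibition of thrombin; Controls: enzyme without compound as high, wells lacking enzyme as low.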
# AHR act – human AHR activation. P35869. AHR-responsive luciferase reporter cells, luminescence. activation, % at 5 µM. 2.5% of 320,000 active; in the data active means activation above about 47%;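 further: 0% = vehicle wells and 100% = reference agonist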
# hK5 inh – inhibitors of human kallikrein 5 | Q9Y337 | recombinant hK5, fluorogenic AMC substrate cleavage | inhibition, % at 5 µM | 0.59% of 210,000 active | AID 873;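 active means inhibition of 40% or more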;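 further: 0% = enzyme controls without compound and 100% = no-enzyme blanks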
# FXIIa inh 1536 – blocks human coagulation factor XIIa protease activity. P00748. 0.3% of 220,000 active. inhibition, % at 5 µM. AID 800. purified FXIIa, Boc-QGR-AMC fluorogenic substrate, 2 h; in the data active means inhibition above about 40%;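 further: 0% = enzyme with no compound and 100% = blank without enzyme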
# STAT3 act – increases IL-6 driven STAT3 reporter signal | activation (% of control), % at 5.6 µM | U3A cells, IL-6 STAT3-luciferase reporter, luminescence; 100% = signal with IL-6 EC80 alone | 0.91% of 190,000 active;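 active means activation above the screen-wide mean of compound activation plus 3 SD, cut at about 130% in these data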;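 further: 0% = background luminescence of wells with medium and substrate only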
#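 System – human U3A cells carrying STAT3-luciferase construct · Probe or stimulus – Interleukin-6, 33 ng/mL · Schedule – compound 1 h, then IL-6 6 h at 37 °C · Signal – luminescence from STAT3-driven luciferase reporter · Evaluation – percent of IL-6-only median luminescence · Benchmarks – IL-6-only high control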
# Starred values were filed as active, the others as inactive; · = not tested or not shown. Compounds with a hit are over-represented: about 3.5% of the library has one in this group of screens.
SMILES,FXIa inh,thrombin 1536,AHR act,hK5 inh,FXIIa inh 1536,STAT3 act
Cc1cc(N2CCOCC2)nc2ccc(Cl)cc12,·,·,32,·,·,·
CCN(CC(=O)NCc1ccccc1Cl)CC(=O)Nc1c(F)cccc1F,-2,1,0,1,10,·
O=[N+]([O-])c1ccc(Nc2nc(N/N=C\c3ccc4c(c3)OCO4)nc(N3CCCCC3)n2)cc1,-5,-5,71*,-6,1,98
CCC1=[N+](C)CCn2c(C)ccc21,3,-20,1,4,4,99
O=C(N/N=C/c1ccccc1)c1n[nH]c2c1CCCC2,-2,-4,4,-2,9,58
Cc1[nH]c(C)c(S(=O)(=O)N2CCN(c3cccc(Cl)c3)CC2)c1C(=O)N1CCCC1,·,·,50*,·,·,·
O=C(Nc1ccc(Cl)c(Cl)c1)c1ccncc1,1,2,65*,1,10,89
CCc1nnc(NC(=O)/C=C/c2cccs2)s1,0,0,52*,-1,6,95
CCc1ccc(NC(=O)COC(=O)CCc2nc3cc(S(=O)(=O)N(CC)CC)ccc3n2C)cc1,12,39,15,58*,6,104
C=C(C)CN(CC)C(=O)CSc1nc2ncc(Cl)cc2[nH]1,3,10,69*,9,15,95
Cc1ccc(C(=O)N/C(=C\c2cccc([N+](=O)[O-])c2)C(=O)NC(Cc2ccccc2)C(=O)O)cc1 (stereo unspecified),·,·,2,·,·,·
COc1ccccc1C(=O)NN=C1CCN(Cc2ccccc2)CC1,3,-6,38,-14,24,100
COc1nc(N/N=C/c2ccc(-c3ccccc3[N+](=O)[O-])o2)nc(N2CCOCC2)n1,3,-7,50*,-15,2,114
COc1ccc(/C=N/Nc2cc(C)nc(N3CCOCC3)n2)cc1,3,1,7,2,9,·
O=C(CNc1cccc(C(F)(F)F)c1)N/N=C/c1cccc(Br)c1,3,-7,101*,-14,6,95
COc1ccc(-c2nc3c4ccccc4[nH]c(=O)n3n2)cc1,-8,-4,112*,0,-11,96
COC(=O)CCCCCC(CCC(=O)OC)NC(C)=O (stereo unspecified),6,24,-4,51*,16,98
Cn1ncc(Cl)c1C(=O)N1CCC(Cc2ccccc2)CC1,·,·,5,·,·,·
N#Cc1ccccc1OCC(=O)Nc1ccccc1C(=O)NC1CC1,·,·,6,·,·,·
Cc1nc(NCCc2ccccc2)c2oc3ccccc3c2n1,-3,-7,64*,-22,18,106
O=c1c2[nH]c3ccccc3c2ncn1C1CCCCC1,-1,-7,48*,-6,3,98
Cc1cc(C)c(C)c(OCCCn2ccnc2)c1,3,-4,58*,-25,13,99
Cc1cc(C(=O)Nc2ccc3c(c2)OCO3)no1,·,·,58*,·,·,·
S=c1[nH]nc(-c2ccncc2)n1/N=C/C=C/c1ccco1,28,37,5,30,74*,99
COc1ccc(OC)c2sc(NC(=O)C3CC3)nc12,1,-8,75*,-7,10,111
SMILES,FXIa inh,thrombin 1536,AHR act,hK5 inh,FXIIa inh 1536,STAT3 act
CCC(=O)N(Cc1ccco1)c1nc(C(=O)Nc2ccc(Cl)cc2)c(C)s1,6,1,74*,-12,11,110
Clc1nc2ccccc2cc1-c1nnn(-c2ccccc2Br)n1,·,·,17,·,·,·
Cc1ccc(N/C(N)=N/c2nc(CSc3ccc(C)cc3)cc(=O)[nH]2)cc1,4,1,·,-12,16,84
O=C(Nc1nccs1)c1cncc(Br)c1,6,-6,56*,2,13,118
O=C(Nc1nccs1)c1cc(-c2ccccn2)nc2c(Cl)cccc12,·,·,76*,·,·,·
CSc1ccc(C(=O)/C=C/c2ccc(N)cc2)cc1,17,22,6,69*,6,98
Cc1cccc2cc3c(nc12)-c1ccccc1C3=O,·,·,29,·,·,·
Cc1nn2c(-c3cccc(NC(=O)c4ccco4)c3)nnc2c2ccccc12,2,-3,41,-22,4,81
c1ccc2c(c1)CCN(c1ncnc3c1[nH]c1ccccc13)C2,-18,-7,-13,-2,-11,·
O=C(NC(=S)Nc1ccccc1O)c1cccnc1,·,·,58*,·,·,·
Cc1ccccc1/C=N/NC(=O)CSc1nc2ccccc2o1,8,-1,3,-10,13,95
O=C(CSCc1ccc(Cl)cc1)Nc1nccs1,-15,-1,-1,-8,7,93
O=C(NCCS(=O)(=O)NC1CCCC1)c1ccccc1,·,·,1,·,·,·
CCOC(=O)c1[nH]c2cc3c(cc2c1NC(=O)CN1CCC(C)CC1)OCO3,-2,-4,45,-2,7,95
Cc1cc(=O)oc(C)c1C(=O)Nc1ccc(F)cc1,1,-2,0,-3,4,·
Cc1cc(S(=O)(=O)Nc2c(C(=O)O)[nH]c3ccccc23)ccc1F,9,0,20,-15,18,135*
COc1ccc(NCc2nc3ccccc3n2C)cc1,·,·,53*,·,·,·
Cc1ccc(Cl)cc1NC(=S)N/N=C/c1cccc2ccccc12,4,2,55*,-3,12,·
COCCNC(=S)N(CCc1c(C)[nH]c2ccccc12)Cc1ccco1,9,·,11,1,9,97
Cc1cc(=O)[nH]c2c1c(C)nn2-c1ccccc1,-7,-2,62*,-2,3,96
COc1ccc(CNC(=O)CNS(=O)(=O)c2cccs2)cc1,·,·,0,·,·,·
COc1ccc(C(=O)Nc2nc(CC(=O)NCCc3ccccc3)cs2)cc1,·,·,48*,·,·,·
Cc1ccccc1NC(=S)NCc1ccccc1,-2,-7,-1,-9,5,101
O=C(COc1cccc2cccnc12)N/N=C1\SCC(=O)N1Cc1ccccc1,-10,26,52*,30,8,97
CC(=O)Nc1nnc(SCc2ccc(F)cc2)s1,1,12,1,56*,11,106
SMILES,FXIa inh,thrombin 1536,AHR act,hK5 inh,FXIIa inh 1536,STAT3 act
C=CCc1cccc(/C=N/NC(=O)C[n+]2ccccc2)c1O,·,·,1,·,·,·
COc1cc(/C=N/NC(=S)Nc2cccnc2)cc(OC)c1OC,-1,-3,62*,1,8,96
CCCNC(=O)CN1C(=O)COc2ccc(S(=O)(=O)N3CC(C)CC(C)C3)cc21 (stereo unspecified),·,·,3,·,·,·
c1cncc(Nc2nc(-c3cccnc3)cs2)c1,-3,-4,50*,-11,-11,107
Cc1ccc(-n2nc(C)c3c2OC(N)=C(C#N)C3c2ccc(C)o2)cc1 (stereo unspecified),7,6,33,-2,14,126
COc1ccc(/C=N\Nc2ccccc2[N+](=O)[O-])c(C(=O)O)c1OC,1,-6,5,-3,5,·
COc1ccc(-c2cc([C@H]3[C@@H]4C=CCC[C@@]4(C)C(=O)N3Cc3ccccc3)ccc2F)cc1,20,11,-2,42*,14,·
CN(C)C(/C=C/Nc1ccc(F)cc1)=C(C#N)C#N,-4,0,45,-5,11,117
Cc1ccc(C2=N/C(=C\N3CCCCC3)C(=O)O2)cc1,3,-6,-1,-15,-3,100
